# From PubChem BioAssay AID686992 (Broad Institute, 2013)
# “And” between values parts separate entries of the source, which are not always exact repeats. Identical values can stand only once. About 960 (0.37%) of roughly 260,000 compounds were called active. This is one part of a sample in which actives are shown more often than they occur. Values without a mark were called inactive.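 How the source made its calls: active means mean E-selectin-positive cell signal at least 10% of the positive control, reached in at least 60% of replicates, without over 20% cell loss; inconclusive means no rule given, readout overlaps actives, possibly toxicity-flagged; inactive means the rest, including those meeting only one limit.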
# Molecular target: E-selectin (Homo sapiens) (UniProt P16581)
# Experiment: E-selectin induction in HUVECs, primary screen, imaging, HUVEC, immunofluorescence imaging, single point (AID 686992);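 further: signal is the percent of cells scored E-selectin positive by PE staining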
# Details: at 7.58 µM, stronger effect = higher value, normalized: neutral wells 0, TNF-alpha wells 100
# In short: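 Assay system: HUVEC primary endothelial cells. Input: 3,000 HUVEC seeded per well. Doses: one compound dose added by pin transfer. Read-out basis: % PE-positive cells. Benchmarks: TNF-alpha high, DMSO low. Detection: immunofluorescence imaging. Buffer or medium: EGM-2, gelatin.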
# Sequence of E-selectin (Homo sapiens) (P16581 whole entry, looked up): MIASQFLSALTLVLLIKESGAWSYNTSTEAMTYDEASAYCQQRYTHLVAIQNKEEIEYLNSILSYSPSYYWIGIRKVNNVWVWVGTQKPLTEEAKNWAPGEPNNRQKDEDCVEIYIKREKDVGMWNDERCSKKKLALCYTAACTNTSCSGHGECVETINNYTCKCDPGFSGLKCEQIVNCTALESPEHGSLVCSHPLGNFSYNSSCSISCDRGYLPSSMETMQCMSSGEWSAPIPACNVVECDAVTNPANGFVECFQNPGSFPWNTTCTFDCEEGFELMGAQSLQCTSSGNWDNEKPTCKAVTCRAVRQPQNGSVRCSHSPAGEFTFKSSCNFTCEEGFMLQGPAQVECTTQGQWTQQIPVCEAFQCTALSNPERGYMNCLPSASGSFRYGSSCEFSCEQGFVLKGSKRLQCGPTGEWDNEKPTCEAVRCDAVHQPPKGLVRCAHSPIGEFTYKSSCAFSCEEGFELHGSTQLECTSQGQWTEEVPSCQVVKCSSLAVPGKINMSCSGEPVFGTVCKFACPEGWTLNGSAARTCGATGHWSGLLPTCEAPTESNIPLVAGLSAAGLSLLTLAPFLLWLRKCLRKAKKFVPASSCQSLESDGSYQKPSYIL
row,SMILES,activation
1,COc1ccc(S(=O)(=O)N(C)C[C@@H]2Oc3ccc(NC(=O)Nc4c(C)noc4C)cc3C(=O)N([C@H](C)CO)C[C@@H]2C)cc1,-0.053%
2,C[C@H](CO)N1C[C@H](C)[C@@H](CN(C)S(=O)(=O)c2ccc(F)cc2)Oc2c(NC(=O)Nc3ccccc3)cccc2C1=O,0.238% and 0.231%
3,COC(=O)[C@@H]1[C@@H](CO)[C@@H]2Cn3c(ccc(-c4ccc(OC)cc4)c3=O)[C@@H]2N1C,0.459%
4,CCCNC(=O)c1cc2c(c(-c3cccc(-c4ccc(C#N)cc4)c3)n1)[C@@H](CCO)N(C(=O)CC)C2,1.79%
5,CCCc1ccc(S(=O)(=O)N2CCN(C(=O)c3cc(C)on3)CC2)cc1,-0.187%
6,CCNC(=O)CC1C(=O)N(c2ccc(OC)cc2)C(=O)N1CCOC (configuration not stated),35.7% (active)
7,Cc1cnc(CN(C)C(=O)CC2C(=O)NCCN2Cc2cccc(F)c2F)[nH]1 (configuration not stated),-0.473%
8,CC1(C)OC(=O)C2=C(C[C@@H](C3CCCC3)O[C@@H]2c2ccc(Cl)cc2)O1,-0.0095%
9,O=S(=O)(NCCCN1CCOCC1)c1ccc(F)c(Cl)c1,82.5% (active)
10,N#C[C@@H]1[C@@H](c2ccc(-c3ccccc3F)cc2)[C@@H](CO)N1C(=O)c1ccccn1,0.692%
11,CC(C)C(c1nnnn1C1CCCCC1)N1CCN(C(=O)c2ccco2)CC1 (configuration not stated),39.5% (active)
12,C[C@@H]1CN([C@H](C)CO)C(=O)c2cccc(NC(=O)c3cnccn3)c2O[C@@H]1CN(C)Cc1ccncc1,-11.9%
13,C/C=C/c1cnc2c(c1)C(=O)N([C@@H](C)CO)C[C@H](C)[C@@H](CN(C)C(=O)C1CC1)O2,0.382%
14,CC1CC(=O)Nc2ccccc2N1S(=O)(=O)c1cccs1 (configuration not stated),28.3% (active)
15,COc1cccc(-c2ccc3c(c2)N(Cc2ccccc2OC)C(=O)C(C)S3)c1 (configuration not stated),-0.102%
16,C[C@@H]1CN([C@@H](C)CO)C(=O)Cc2cc(NC(=O)CCC(F)(F)F)ccc2O[C@@H]1CN(C)C(=O)Nc1cccc2ccccc12,0.23%
17,CN(Cc1cccc2ncccc12)C(=O)CC1C(=O)NCCN1Cc1ccc(F)cc1 (configuration not stated),365% (active)
18,Cc1c(CC(=O)NCC(=O)NCC(=O)O)c(=O)oc2cc3oc4c(c3cc12)CCCC4,44.8% (active)
19,CC(=O)OCC1(O)CC23CCC4c5ccoc5CCC4(C)C2CCC1C3 (configuration not stated),0.708%
20,CCCc1ccc(OCCNC(=O)c2ccccc2Br)cc1,0.473%
21,COC(=O)C(C)NC(=O)COc1ccc2ccccc2c1 (configuration not stated),0.228%
22,COc1ccc(C(C)(O)c2nc(-c3ccc(C)c(C)c3)cs2)cc1 (configuration not stated),-0.298%
23,Cc1cccc(NS(=O)(=O)c2cccc(C(=O)NNC(=O)c3ccccc3O)c2)c1,-0.07%

row,SMILES,activation
1,CC(C)C[C@H]1CN([C@@H](CC(C)C)CN2CCC[C@@H]2CN2C(=O)C(=O)NC[C@@H]2Cc2ccccc2)C(=O)C(=O)N1CCc1ccccc1,0.726%
2,CN1C(=O)C(Br)(Br)CC1c1cccnc1 (configuration not stated),0.457%
3,CC(C)NC(=O)N(C)C[C@H]1Oc2ccc(NC(=O)CCC(F)(F)F)cc2CC(=O)N([C@@H](C)CO)C[C@@H]1C,50.4% (active)
4,Cn1c(Nc2ccc(F)cc2)nc2cc(-c3ccsc3)sc2c1=O,0.0175%
5,C[C@@H]1CN([C@@H](C)CO)C(=O)c2cc(Br)cnc2O[C@@H]1CN(C)C(=O)C1CCCCC1,-0.284% and 0.234%
6,C[C@@H](CN1C2=NC[C@@H](Cc3ccccc3)N2C[C@H]1Cc1ccc(O)cc1)NC(=O)CCC1CCCCC1,-4.54%
7,O=C(c1ccccc1)N1C[C@H]2[C@@H](c3ccccc31)[C@H](CO)N2Cc1ccccc1F,0.376%
8,Cc1ccc(C(=O)N2CCCc3ccccc32)c(Cl)c1,-0.261%
9,O=Cc1cn(Cc2ccccc2)nc1-c1cccnc1,2.7%
10,C[C@@H]1CN([C@@H](C)CO)C(=O)Cc2cc(NC(=O)NC3CCCCC3)ccc2O[C@H]1CN(C)C(=O)Nc1ccc(C(F)(F)F)cc1,0.389%
11,CCNS(=O)(=O)c1ccc(CCC(=O)N2CCN(c3cc(Cl)ccc3C)CC2)cc1,-0.168%
12,Cc1cc2nc(-c3ccc(F)cc3)c(Cc3ccsc3)n2c(C)c1Br,0.0835%
13,O=C(C[C@@H]1C[C@H]2c3cc(NC(=O)NC4CCCC4)ccc3O[C@H]2[C@@H](CO)O1)NC1CCCCC1,0.37%
14,COC(=O)C[C@H]1CC[C@H]2[C@H](COc3ccc(NC(=O)C4CC4)cc3C(=O)N2C)O1,-0.049%
15,CN1C(=O)c2cc(NC(=O)C3CCOCC3)ccc2OC[C@@H]2O[C@H](CC(=O)NCc3ccccc3F)CC[C@H]21,99.5% (active)
16,Cc1nc(N2CCN(c3ccccn3)CC2)c2c(C)c(C(=O)Nc3ccc(F)cc3)sc2n1,86% (active)
17,COC(=O)c1ccc2nc(-c3ccc(Cl)cc3)c(Cc3cccc(F)c3)n2c1,-0.152%
18,COc1cccc2cc(S(=O)(=O)c3ccc(C)cc3)/c(=N/NS(=O)(=O)c3ccc(C)cc3)oc12,0.616%
19,Cc1ccccc1-c1csc(C(O)c2cccc(Cl)c2)n1 (configuration not stated),0.0645%
20,COc1ccc(S(=O)(=O)N2C[C@H](O)COC[C@@H]3O[C@H](CC(=O)NCCN4CCCCC4)CC[C@H]32)cc1,0.128%
21,COC(=O)C[C@@H]1CC[C@@H]2[C@H](COc3ccc(NC(=O)c4cccc(F)c4)cc3C(=O)N2C)O1,0.16%
22,COc1ccc(NC(=O)Nc2ccc3c(c2)C(=O)N([C@@H](C)CO)C[C@H](C)[C@@H](CN(C)S(=O)(=O)c2ccc(Cl)cc2)O3)cc1,8.29%
23,COc1ccc2c3c([nH]c2c1)[C@@H](CO)N(C)CC31CCN(S(=O)(=O)c2ccc(C)cc2)CC1,-0.271%

row,SMILES,activation
1,COC(=O)C[C@@H]1CC[C@H]2[C@H](COc3ccc(NC(=O)c4ccccc4F)cc3C(=O)N2C)O1,0.0145%
2,COc1ccc(C2=NN(C(=O)c3ccccc3C(=O)O)C(c3ccccc3O)C2)cc1 (configuration not stated),55.5% (active)
3,C[C@H]1CN([C@@H](C)CO)C(=O)c2cc(Br)cnc2O[C@H]1CN(C)Cc1cccc(F)c1,87.1% (active)
4,CCCN1C[C@@H](C)[C@@H](OC)CN(C)C(=O)c2cc(NC(=O)CC(F)(F)F)ccc2OC[C@H]1C,0.11%
5,CO[C@H]1CN(C)C(=O)c2ccc(NC(C)=O)cc2OC[C@@H](C)N(C(=O)c2ccncc2)C[C@@H]1C,0.486%
6,NC1=NC2(CCCCC2)N(c2ccc(F)cc2F)C(N)=N1,522% (active)
7,O=S1(=O)CCN(C2CCCCCCCCCCC2)CC1,-0.851%
8,CC(C)NC(=O)Nc1ccc2c(c1)C(=O)N([C@@H](C)CO)C[C@@H](C)[C@H](CN(C)Cc1ccc(-c3ccccc3)cc1)O2,0.764%
9,COC(=O)C[C@H]1CC[C@H]2[C@@H](COc3ccc(NC(=O)C4CC4)cc3C(=O)N2C)O1,84.9% (active)
10,C[C@@H]1CN([C@H](C)CO)C(=O)c2c(c3ccccc3n2C)-c2ccccc2CO[C@@H]1CN(C)Cc1ccccc1C(F)(F)F,30.5% (active)
11,C[C@@H]1CN([C@H](C)CO)C(=O)c2c(c3ccccc3n2C)-c2ccccc2CO[C@@H]1CN(C)Cc1ccc(F)cc1,-0.183%
12,CCCCCCN1C[C@H](O)[C@@H](n2cc(C3CC3)nn2)C[C@@H]1c1ccc(Cl)cc1,-0.106%
13,CCc1ccc(N2CC(C(=O)Nc3ccc(S(=O)(=O)Nc4nccs4)cc3)CC2=O)cc1 (configuration not stated),0.004%
14,O=C(NC1CCCC1)[C@@H]1[C@@H](CO)[C@@H]2Cn3c(ccc(-c4ccc(F)cc4)c3=O)[C@H]1N2Cc1cocn1,0.192%
15,CC(C)C[C@H]1CN([C@@H](Cc2ccccc2)CN2CCC[C@@H]2CN2C(=O)C(=O)NC[C@@H]2Cc2ccc(O)cc2)C(=O)C(=O)N1CCc1ccccc1,9.99%
16,C[C@H]1CN([C@@H](C)CO)C(=O)Cc2cc(NC(=O)C3CC3)ccc2O[C@@H]1CN(C)S(=O)(=O)c1cccs1,55.7% (active)
17,Cc1nc(CN(C)C(=O)CC2C(=O)NCCN2Cc2ccc(F)cc2)cs1 (configuration not stated),-0.598%
18,Cc1nc(-c2ccc(F)cc2)c(CC(=O)Nc2cc(S(=O)(=O)N3CCCCC3)ccc2C)s1,-1.09%
19,COC(=O)C1=C(C)N(Cc2ccc(C(F)(F)F)cc2)C(=NCc2ccc(C(F)(F)F)cc2)NC1c1cccc(Cl)c1 (configuration not stated),-0.458%
20,Nc1nc2c(ncn2[C@@H]2O[C@H](C(=O)N[C@@H](Cc3ccccc3)C(=O)NCc3ccccc3)[C@@H](O)[C@H]2O)c(=O)[nH]1,-0.0025%
21,Cc1ccc(CSc2nc(-c3ccccc3)c(C#N)c(=O)[nH]2)cc1,2.35%
